System: HEK-293T
Experiment: Multiplex assay against HEK293T;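 on Population Tubulin-Different-Phenotype (%): share of the cells with healthy nuclei that show this phenotype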
Type: toxicity, cell-based
Conditions: human
Procedure, shortened: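 Compound was added to live cells that had been stained at seeding with Hoechst33342, BioTracker Green Microtubule Cytoskeleton Dye, MitoTracker Red and Annexin V Alexa Fluor 680, and imaging followed on a CQ1 microscope at 37°C and 5% CO2. CellPathfinder machine-learning gating divided cells into Hoechst high-intensity objects or normal cells, normal cells into healthy, pyknosed or fragmented nuclei, and pyknosed cells into mitotic or apoptotic. Tubulin, mitochondrial-mass and membrane-permeability phenotypes are per cents of healthy-nucleus cells.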

[1] = 12 h, 1 µM, compound concentration 1 uM, replicate 1
[2] = 12 h, 1 µM, compound concentration 1 uM, replicate 2
[3] = 12 h, 10 µM, compound concentration 10 uM, replicate 1
[4] = 12 h, 10 µM, compound concentration 10 uM, replicate 2
[5] = 24 h, 1 µM, compound concentration 1 uM, replicate 1
[6] = 24 h, 1 µM, compound concentration 1 uM, replicate 2
[7] = 24 h, 10 µM, compound concentration 10 uM, replicate 1
[8] = 24 h, 10 µM, compound concentration 10 uM, replicate 2
[9] = 48 h, 1 µM, compound concentration 1 uM, replicate 1
[10] = 48 h, 1 µM, compound concentration 1 uM, replicate 2
[11] = 48 h, 10 µM, compound concentration 10 uM, replicate 1
[12] = 48 h, 10 µM, compound concentration 10 uM, replicate 2

COc1ccccc1CN[C@H]1C2CCN(CC2)[C@H]1C(c1ccccc1)c1ccccc1 [CP-96345]
Population Apoptotic (%) [1]: 61% | Population Fragmented Nuclei (%) [1]: 12% | Population Healthy Nuclei (%) [1]: 37% | Population Hoechst High Intensity Objects (%) [1]: 13% | Population Membrane Permeable-Phenotype (%) [1]: 0% | Population Mitochondria Different-Phenotype (%) [1]: 90% | Population Mitotic Cells (%) [1]: 38% | Population Normal (%) [1]: 86% | Population Pyknosed Nuclei (%) [1]: 50% | Population Tubulin-Different-Phenotype (%) [1]: 80% | Total Cell Count [1]: 250 | Population Apoptotic (%) [2]: 8% | Population Fragmented Nuclei (%) [2]: 3% | Population Healthy Nuclei (%) [2]: 54% | Population Hoechst High Intensity Objects (%) [2]: 3% | Population Membrane Permeable-Phenotype (%) [2]: 10% | Population Mitochondria Different-Phenotype (%) [2]: 17% | Population Mitotic Cells (%) [2]: 91% | Population Normal (%) [2]: 96% | Population Pyknosed Nuclei (%) [2]: 42% | Population Tubulin-Different-Phenotype (%) [2]: 21% | Total Cell Count [2]: 244 | Population Apoptotic (%) [3]: 79% | Population Fragmented Nuclei (%) [3]: 9% | Population Healthy Nuclei (%) [3]: 27% | Population Hoechst High Intensity Objects (%) [3]: 13% | Population Membrane Permeable-Phenotype (%) [3]: 2% | Population Mitochondria Different-Phenotype (%) [3]: 100% | Population Mitotic Cells (%) [3]: 20% | Population Normal (%) [3]: 86% | Population Pyknosed Nuclei (%) [3]: 63% | Population Tubulin-Different-Phenotype (%) [3]: 97% | Total Cell Count [3]: 296 | Population Apoptotic (%) [4]: 25% | Population Fragmented Nuclei (%) [4]: 2% | Population Healthy Nuclei (%) [4]: 36% | Population Hoechst High Intensity Objects (%) [4]: 4% | Population Membrane Permeable-Phenotype (%) [4]: 6% | Population Mitochondria Different-Phenotype (%) [4]: 77% | Population Mitotic Cells (%) [4]: 74% | Population Normal (%) [4]: 95% | Population Pyknosed Nuclei (%) [4]: 60% | Population Tubulin-Different-Phenotype (%) [4]: 74% | Total Cell Count [4]: 179 | Population Apoptotic (%) [5]: 56% | Population Fragmented Nuclei (%) [5]: 11% | Population Healthy Nuclei (%) [5]: 45% | Population Hoechst High Intensity Objects (%) [5]: 16% | Population Membrane Permeable-Phenotype (%) [5]: 6% | Population Mitochondria Different-Phenotype (%) [5]: 87% | Population Mitotic Cells (%) [5]: 43% | Population Normal (%) [5]: 83% | Population Pyknosed Nuclei (%) [5]: 43% | Population Tubulin-Different-Phenotype (%) [5]: 67% | Total Cell Count [5]: 253 | Population Apoptotic (%) [6]: 10% | Population Fragmented Nuclei (%) [6]: 2% | Population Healthy Nuclei (%) [6]: 67% | Population Hoechst High Intensity Objects (%) [6]: 3% | Population Membrane Permeable-Phenotype (%) [6]: 5% | Population Mitochondria Different-Phenotype (%) [6]: 14% | Population Mitotic Cells (%) [6]: 89% | Population Normal (%) [6]: 97% | Population Pyknosed Nuclei (%) [6]: 30% | Population Tubulin-Different-Phenotype (%) [6]: 20% | Total Cell Count [6]: 333 | Population Apoptotic (%) [7]: 81% | Population Fragmented Nuclei (%) [7]: 13% | Population Healthy Nuclei (%) [7]: 39% | Population Hoechst High Intensity Objects (%) [7]: 11% | Population Membrane Permeable-Phenotype (%) [7]: 0% | Population Mitochondria Different-Phenotype (%) [7]: 100% | Population Mitotic Cells (%) [7]: 18% | Population Normal (%) [7]: 88% | Population Pyknosed Nuclei (%) [7]: 47% | Population Tubulin-Different-Phenotype (%) [7]: 99% | Total Cell Count [7]: 298 | Population Apoptotic (%) [8]: 26% | Population Fragmented Nuclei (%) [8]: 5% | Population Healthy Nuclei (%) [8]: 44% | Population Hoechst High Intensity Objects (%) [8]: 2% | Population Membrane Permeable-Phenotype (%) [8]: 4% | Population Mitochondria Different-Phenotype (%) [8]: 75% | Population Mitotic Cells (%) [8]: 73% | Population Normal (%) [8]: 97% | Population Pyknosed Nuclei (%) [8]: 50% | Population Tubulin-Different-Phenotype (%) [8]: 72% | Total Cell Count [8]: 218 | Population Apoptotic (%) [9]: 48% | Population Fragmented Nuclei (%) [9]: 15% | Population Healthy Nuclei (%) [9]: 48% | Population Hoechst High Intensity Objects (%) [9]: 14% | Population Membrane Permeable-Phenotype (%) [9]: 4% | Population Mitochondria Different-Phenotype (%) [9]: 57% | Population Mitotic Cells (%) [9]: 51% | Population Normal (%) [9]: 85% | Population Pyknosed Nuclei (%) [9]: 36% | Population Tubulin-Different-Phenotype (%) [9]: 58% | Total Cell Count [9]: 334 | Population Apoptotic (%) [10]: 8% | Population Fragmented Nuclei (%) [10]: 3% | Population Healthy Nuclei (%) [10]: 86% | Population Hoechst High Intensity Objects (%) [10]: 2% | Population Membrane Permeable-Phenotype (%) [10]: 6% | Population Mitochondria Different-Phenotype (%) [10]: 4% | Population Mitotic Cells (%) [10]: 91% | Population Normal (%) [10]: 97% | Population Pyknosed Nuclei (%) [10]: 9% | Population Tubulin-Different-Phenotype (%) [10]: 13% | Total Cell Count [10]: 612 | Population Apoptotic (%) [11]: 79% | Population Fragmented Nuclei (%) [11]: 16% | Population Healthy Nuclei (%) [11]: 55% | Population Hoechst High Intensity Objects (%) [11]: 13% | Population Membrane Permeable-Phenotype (%) [11]: 0% | Population Mitochondria Different-Phenotype (%) [11]: 98% | Population Mitotic Cells (%) [11]: 20% | Population Normal (%) [11]: 86% | Population Pyknosed Nuclei (%) [11]: 28% | Population Tubulin-Different-Phenotype (%) [11]: 94% | Total Cell Count [11]: 327 | Population Apoptotic (%) [12]: 39% | Population Fragmented Nuclei (%) [12]: 3% | Population Healthy Nuclei (%) [12]: 71% | Population Hoechst High Intensity Objects (%) [12]: 2% | Population Membrane Permeable-Phenotype (%) [12]: 4% | Population Mitochondria Different-Phenotype (%) [12]: 39% | Population Mitotic Cells (%) [12]: 60% | Population Normal (%) [12]: 97% | Population Pyknosed Nuclei (%) [12]: 25% | Population Tubulin-Different-Phenotype (%) [12]: 63% | Total Cell Count [12]: 330

From ChEMBL document CHEMBL4689842, “EUbOPEN Chemogenomics Library wave 1” (2021)
